Test results: ChEMBL document CHEMBL4689842, “EUbOPEN Chemogenomics Library wave 1” (2021)
Where “and” joins values, the source holds several entries; their conditions need not be identical. Identical values can stand only once.

Tested on: HEK-293T
Assay: Multiplex assay against HEK293T;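 on Population Tubulin-Different-Phenotype (%): share of the cells with healthy nuclei that show this phenotype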
Assay type: toxicity, cell-based
Details: human
Procedure, shortened: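 Cells stained live at seeding with Hoechst33342, BioTracker Green Microtubule Cytoskeleton Dye, MitoTracker Red and Annexin V Alexa Fluor 680 were imaged on a CQ1 microscope at 37°C and 5% CO2 after compound addition. Their classification by CellPathfinder machine-learning gating ran from Hoechst high-intensity objects versus normal cells, to healthy, pyknosed or fragmented nuclei among normal cells, to mitotic or apoptotic among pyknosed cells. Tubulin, mitochondrial-mass and membrane-permeability phenotypes are per cents of healthy-nucleus cells.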

[1] = 12 h, 1 µM, compound concentration 1 uM, replicate 1
[2] = 12 h, 1 µM, compound concentration 1 uM, replicate 2
[3] = 12 h, 10 µM, compound concentration 10 uM, replicate 1
[4] = 12 h, 10 µM, compound concentration 10 uM, replicate 2
[5] = 24 h, 1 µM, compound concentration 1 uM, replicate 1
[6] = 24 h, 1 µM, compound concentration 1 uM, replicate 2
[7] = 24 h, 10 µM, compound concentration 10 uM, replicate 1
[8] = 24 h, 10 µM, compound concentration 10 uM, replicate 2

NC(=O)c1cccc(-c2cc(Nc3ccc(OC(F)(F)F)cc3)ncn2)c1
Population Apoptotic (%) [1]: 23% | Population Fragmented Nuclei (%) [1]: 12% | Population Healthy Nuclei (%) [1]: 75% | Population Hoechst High Intensity Objects (%) [1]: 7% | Population Membrane Permeable-Phenotype (%) [1]: 4% | Population Mitochondria Different-Phenotype (%) [1]: 5% | Population Mitotic Cells (%) [1]: 76% | Population Normal (%) [1]: 92% | Population Pyknosed Nuclei (%) [1]: 12% | Population Tubulin-Different-Phenotype (%) [1]: 3% | Total Cell Count [1]: 801 | Population Apoptotic (%) [2]: 9% | Population Fragmented Nuclei (%) [2]: 7% | Population Healthy Nuclei (%) [2]: 88% | Population Hoechst High Intensity Objects (%) [2]: 1% | Population Membrane Permeable-Phenotype (%) [2]: 0% | Population Mitochondria Different-Phenotype (%) [2]: 10% | Population Mitotic Cells (%) [2]: 90% | Population Normal (%) [2]: 98% | Population Pyknosed Nuclei (%) [2]: 4% | Population Tubulin-Different-Phenotype (%) [2]: 5% | Total Cell Count [2]: 1607 | Population Apoptotic (%) [3]: 18% | Population Fragmented Nuclei (%) [3]: 15% | Population Healthy Nuclei (%) [3]: 54% | Population Hoechst High Intensity Objects (%) [3]: 17% | Population Membrane Permeable-Phenotype (%) [3]: 4% | Population Mitochondria Different-Phenotype (%) [3]: 4% | Population Mitotic Cells (%) [3]: 81% | Population Normal (%) [3]: 82% | Population Pyknosed Nuclei (%) [3]: 29% | Population Tubulin-Different-Phenotype (%) [3]: 4% | Total Cell Count [3]: 597 | Population Apoptotic (%) [4]: 24% | Population Fragmented Nuclei (%) [4]: 4% | Population Healthy Nuclei (%) [4]: 89% | Population Hoechst High Intensity Objects (%) [4]: 2% | Population Membrane Permeable-Phenotype (%) [4]: 0% | Population Mitochondria Different-Phenotype (%) [4]: 14% | Population Mitotic Cells (%) [4]: 75% | Population Normal (%) [4]: 97% | Population Pyknosed Nuclei (%) [4]: 6% | Population Tubulin-Different-Phenotype (%) [4]: 6% | Total Cell Count [4]: 1186 | Population Apoptotic (%) [5]: 22% | Population Fragmented Nuclei (%) [5]: 12% | Population Healthy Nuclei (%) [5]: 81% | Population Hoechst High Intensity Objects (%) [5]: 4% | Population Membrane Permeable-Phenotype (%) [5]: 7% | Population Mitochondria Different-Phenotype (%) [5]: 3% | Population Mitotic Cells (%) [5]: 77% | Population Normal (%) [5]: 95% | Population Pyknosed Nuclei (%) [5]: 5% | Population Tubulin-Different-Phenotype (%) [5]: 4% | Total Cell Count [5]: 1111 | Population Apoptotic (%) [6]: 3% | Population Fragmented Nuclei (%) [6]: 23% | Population Healthy Nuclei (%) [6]: 74% | Population Hoechst High Intensity Objects (%) [6]: 3% | Population Membrane Permeable-Phenotype (%) [6]: 4% | Population Mitochondria Different-Phenotype (%) [6]: 2% | Population Mitotic Cells (%) [6]: 96% | Population Normal (%) [6]: 96% | Population Pyknosed Nuclei (%) [6]: 2% | Population Tubulin-Different-Phenotype (%) [6]: 6% | Total Cell Count [6]: 2709 | Population Apoptotic (%) [7]: 17% | Population Fragmented Nuclei (%) [7]: 16% | Population Healthy Nuclei (%) [7]: 66% | Population Hoechst High Intensity Objects (%) [7]: 11% | Population Membrane Permeable-Phenotype (%) [7]: 3% | Population Mitochondria Different-Phenotype (%) [7]: 4% | Population Mitotic Cells (%) [7]: 82% | Population Normal (%) [7]: 88% | Population Pyknosed Nuclei (%) [7]: 17% | Population Tubulin-Different-Phenotype (%) [7]: 6% | Total Cell Count [7]: 593 | Population Apoptotic (%) [8]: 4% | Population Fragmented Nuclei (%) [8]: 9% | Population Healthy Nuclei (%) [8]: 85% | Population Hoechst High Intensity Objects (%) [8]: 3% | Population Membrane Permeable-Phenotype (%) [8]: 1% | Population Mitochondria Different-Phenotype (%) [8]: 6% | Population Mitotic Cells (%) [8]: 95% | Population Normal (%) [8]: 96% | Population Pyknosed Nuclei (%) [8]: 4% | Population Tubulin-Different-Phenotype (%) [8]: 11% | Total Cell Count [8]: 1486

C=CCn1c(=O)c2cnc(Nc3ccc(N4CCN(C)CC4)cc3)nc2n1-c1cccc(C(C)(C)O)n1 [ADAVOSERTIB]
Population Apoptotic (%) [1]: 16% | Population Fragmented Nuclei (%) [1]: 23% | Population Healthy Nuclei (%) [1]: 36% | Population Hoechst High Intensity Objects (%) [1]: 14% | Population Membrane Permeable-Phenotype (%) [1]: 4% | Population Mitochondria Different-Phenotype (%) [1]: 3% | Population Mitotic Cells (%) [1]: 83% | Population Normal (%) [1]: 85% | Population Pyknosed Nuclei (%) [1]: 39% | Population Tubulin-Different-Phenotype (%) [1]: 2% | Total Cell Count [1]: 606 | Population Apoptotic (%) [2]: 13% | Population Fragmented Nuclei (%) [2]: 7% | Population Healthy Nuclei (%) [2]: 62% | Population Hoechst High Intensity Objects (%) [2]: 3% | Population Membrane Permeable-Phenotype (%) [2]: 3% | Population Mitochondria Different-Phenotype (%) [2]: 16% | Population Mitotic Cells (%) [2]: 86% | Population Normal (%) [2]: 96% | Population Pyknosed Nuclei (%) [2]: 30% | Population Tubulin-Different-Phenotype (%) [2]: 15% | Total Cell Count [2]: 1183 | Population Apoptotic (%) [3]: 12% | Population Fragmented Nuclei (%) [3]: 20% | Population Healthy Nuclei (%) [3]: 22% | Population Hoechst High Intensity Objects (%) [3]: 17% | Population Membrane Permeable-Phenotype (%) [3]: 16% | Population Mitochondria Different-Phenotype (%) [3]: 16% | Population Mitotic Cells (%) [3]: 87% | Population Normal (%) [3]: 82% | Population Pyknosed Nuclei (%) [3]: 56% | Population Tubulin-Different-Phenotype (%) [3]: 47% | Total Cell Count [3]: 637 | Population Apoptotic (%) [4]: 9% | Population Fragmented Nuclei (%) [4]: 15% | Population Healthy Nuclei (%) [4]: 27% | Population Hoechst High Intensity Objects (%) [4]: 2% | Population Membrane Permeable-Phenotype (%) [4]: 4% | Population Mitochondria Different-Phenotype (%) [4]: 32% | Population Mitotic Cells (%) [4]: 90% | Population Normal (%) [4]: 97% | Population Tubulin-Different-Phenotype (%) [4]: 70% | Total Cell Count [4]: 1182 | Population Apoptotic (%) [5]: 17% | Population Fragmented Nuclei (%) [5]: 22% | Population Healthy Nuclei (%) [5]: 46% | Population Hoechst High Intensity Objects (%) [5]: 9% | Population Membrane Permeable-Phenotype (%) [5]: 6% | Population Mitochondria Different-Phenotype (%) [5]: 5% | Population Mitotic Cells (%) [5]: 82% | Population Normal (%) [5]: 90% | Population Pyknosed Nuclei (%) [5]: 30% | Population Tubulin-Different-Phenotype (%) [5]: 6% | Total Cell Count [5]: 590 | Population Apoptotic (%) [6]: 16% | Population Fragmented Nuclei (%) [6]: 7% | Population Healthy Nuclei (%) [6]: 58% | Population Hoechst High Intensity Objects (%) [6]: 4% | Population Membrane Permeable-Phenotype (%) [6]: 5% | Population Mitochondria Different-Phenotype (%) [6]: 14% | Population Mitotic Cells (%) [6]: 83% | Population Normal (%) [6]: 95% | Population Pyknosed Nuclei (%) [6]: 33% | Population Tubulin-Different-Phenotype (%) [6]: 32% | Total Cell Count [6]: 1164 | Population Apoptotic (%) [7]: 21% | Population Fragmented Nuclei (%) [7]: 27% | Population Healthy Nuclei (%) [7]: 26% | Population Hoechst High Intensity Objects (%) [7]: 18% | Population Membrane Permeable-Phenotype (%) [7]: 12% | Population Mitochondria Different-Phenotype (%) [7]: 32% | Population Mitotic Cells (%) [7]: 78% | Population Normal (%) [7]: 81% | Population Pyknosed Nuclei (%) [7]: 46% | Population Tubulin-Different-Phenotype (%) [7]: 56% | Total Cell Count [7]: 609 | Population Apoptotic (%) [8]: 20% | Population Fragmented Nuclei (%) [8]: 15% | Population Healthy Nuclei (%) [8]: 39% | Population Hoechst High Intensity Objects (%) [8]: 3% | Population Membrane Permeable-Phenotype (%) [8]: 3% | Population Mitochondria Different-Phenotype (%) [8]: 53% | Population Mitotic Cells (%) [8]: 79% | Population Normal (%) [8]: 96% | Population Pyknosed Nuclei (%) [8]: 44% | Population Tubulin-Different-Phenotype (%) [8]: 80% | Total Cell Count [8]: 1042

C[C@H]1Oc2cc(cnc2N)-c2c(nn(C)c2C#N)CN(C)C(=O)c2ccc(F)cc21 [LORLATINIB]
Population Apoptotic (%) [1]: 21% and 18% | Population Fragmented Nuclei (%) [1]: 16% and 9% | Population Healthy Nuclei (%) [1]: 66% and 76% | Population Hoechst High Intensity Objects (%) [1]: 11% and 7% | Population Membrane Permeable-Phenotype (%) [1]: 7% and 4% | Population Mitochondria Different-Phenotype (%) [1]: 3% and 5% | Population Mitotic Cells (%) [1]: 78% and 81% | Population Normal (%) [1]: 88% and 92% | Population Pyknosed Nuclei (%) [1]: 17% and 14% | Population Tubulin-Different-Phenotype (%) [1]: 2% and 3% | Total Cell Count [1]: 529 and 617 | Population Apoptotic (%) [2]: 5% and 14% | Population Fragmented Nuclei (%) [2]: 6% and 7% | Population Healthy Nuclei (%) [2]: 87% | Population Hoechst High Intensity Objects (%) [2]: 2% | Population Membrane Permeable-Phenotype (%) [2]: 3% and 1% | Population Mitochondria Different-Phenotype (%) [2]: 7% and 6% | Population Mitotic Cells (%) [2]: 94% and 85% | Population Normal (%) [2]: 97% | Population Pyknosed Nuclei (%) [2]: 6% and 5% | Population Tubulin-Different-Phenotype (%) [2]: 9% | Total Cell Count [2]: 1515 and 1456 | Population Apoptotic (%) [5]: 18% and 15% | Population Fragmented Nuclei (%) [5]: 12% and 7% | Population Healthy Nuclei (%) [5]: 75% and 82% | Population Hoechst High Intensity Objects (%) [5]: 3% and 4% | Population Membrane Permeable-Phenotype (%) [5]: 10% and 9% | Population Mitochondria Different-Phenotype (%) [5]: 2% and 5% | Population Mitotic Cells (%) [5]: 81% and 84% | Population Normal (%) [5]: 96% and 95% | Population Pyknosed Nuclei (%) [5]: 12% and 9% | Population Tubulin-Different-Phenotype (%) [5]: 5% and 4% | Total Cell Count [5]: 614 and 730 | Population Apoptotic (%) [6]: 3% and 7% | Population Fragmented Nuclei (%) [6]: 14% and 18% | Population Healthy Nuclei (%) [6]: 80% and 78% | Population Membrane Permeable-Phenotype (%) [6]: 8% and 3% | Population Mitochondria Different-Phenotype (%) [6]: 1% | Population Mitotic Cells (%) [6]: 96% and 92% | Population Pyknosed Nuclei (%) [6]: 4% and 3% | Population Tubulin-Different-Phenotype (%) [6]: 9% and 3% | Total Cell Count [6]: 2424 and 2417
